Measurements reported in ChEMBL document CHEMBL1147105, “In vitro and in vivo activities of PD 0305970 and PD 0326448, new bacterial gyrase/topoisomerase inhibitors with potent antibacterial activities versus multidrug-resistant gram-positive and fastidious organism groups” (2007).
Converted amounts (≈) assume the structure as drawn.

How the values were obtained:
[1] = system: Streptococcus equinus; assay: Antibacterial activity against Streptococcus bovis; type: functional
Method in brief: (§1)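 Broth microdilution MIC following CLSI guidelines, in cation-adjusted Mueller-Hinton broth with 3% lysed horse blood. Plates incubated at 35°C. Clinical isolates and reference strains, with identity confirmed by standard microbiological methods.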

[2] = system: Bacteroides ovatus; assay: Antibacterial activity against Bacteroides ovatus; type: functional
Method in brief: (§2)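 Anaerobic broth microdilution MIC following CLSI guidelines, in supplemented Brucella broth. Run in an anaerobe chamber under 5% CO2, 5% H2 and 90% N2 at 35°C, and read after 48 h. Reported as MIC range, MIC50 and MIC90.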

[3] = system: Peptostreptococcus anaerobius; assay: Antibacterial activity against Peptostreptococcus anaerobius; type: functional; method in brief: as §2
[4] = system: Neisseria gonorrhoeae; assay: Antibacterial activity against Neisseria gonorrhoeae; type: functional
Method in brief: (§3)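 MIC by broth microdilution in gonococcal broth, incubated at 35°C in 5% CO2. Reported as MIC range, MIC50 and MIC90.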

[5] = system: Pseudomonas aeruginosa; assay: Antibacterial activity against Pseudomonas aeruginosa; type: functional
Method in brief: (§4)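 Broth microdilution MIC following CLSI guidelines, in cation-adjusted Mueller-Hinton broth, incubated at 35°C. Recent clinical isolates and reference strains, with identity confirmed by automated and standard microbiological methods. Results reported as MIC range, MIC50 and MIC90.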

[6] = system: Streptococcus mitis; assay: Antibacterial activity against Streptococcus mitis; type: functional; method in brief: as §1
[7] = system: Proteus mirabilis; assay: Antibacterial activity against Proteus mirabilis; type: functional; method in brief: as §4
[8] = system: Bacteroides thetaiotaomicron; assay: Antibacterial activity against Bacteroides thetaiotaomicron; type: functional; method in brief: as §2
[9] = system: Parabacteroides distasonis; assay: Antimicrobial activity against Bacteroides distasonis; type: functional
Method in brief: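 Anaerobic broth microdilution MIC following CLSI guidelines, in supplemented Brucella broth. Incubated at 35°C in a chamber under 5% CO2, 5% H2 and 90% N2. Read after 48 h.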

[10] = system: Prevotella buccae; assay: Antibacterial activity against Prevotella buccae; type: functional; details: Segatella buccae; method in brief: as §2
[11] = system: Neisseria meningitidis; assay: Antibacterial activity against Neisseria meningitidis; type: functional; method in brief: as §3
[12] = system: Enterococcus faecium; assay: Antibacterial activity against Enterococcus faecium; type: functional
Method in brief: (§5)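 Broth microdilution MIC per CLSI guidelines, incubated at 35°C. Cation-adjusted Mueller-Hinton broth for nonfastidious organisms and staphylococci. Streptococci tested in the same broth with 3% lysed horse blood. Anaerobes tested in supplemented Brucella broth inside an anaerobe chamber (5% CO2, 5% H2, 90% N2), read after 48 h. Strains were mainly recent clinical isolates with confirmed identity.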

[13] = system: Corynebacterium sp.; assay: Antibacterial activity against Corynebacterium sp.; type: functional
Method in brief: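 Broth microdilution MIC following CLSI guidelines, in cation-adjusted Mueller-Hinton broth containing 3% lysed horse blood, incubated at 35°C. Clinical isolates with identity confirmed. Reported as MIC range, MIC50 and MIC90.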

[14] = system: Enterococcus faecalis; assay: Antibacterial activity against beta-lactamase positive Enterococcus faecalis; type: functional
Method in brief: (§6)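 MIC by CLSI broth microdilution for nonfastidious organisms, in cation-adjusted Mueller-Hinton broth incubated at 35°C.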

[15] = system: Serratia marcescens; assay: Antibacterial activity against Serratia marcescens; type: functional; method in brief: as §4
[16] = system: Enterobacter cloacae; assay: Antibacterial activity against Enterobacter cloacae; type: functional; method in brief: as §4
[17] = system: Streptococcus salivarius; assay: Antibacterial activity against Streptococcus salivarius; type: functional; method in brief: as §1
[18] = system: Morganella morganii; assay: Antibacterial activity against Morganella morganii; type: functional; method in brief: as §4
[19] = system: Prevotella bivia; assay: Antibacterial activity against Prevotella bivia; type: functional; method in brief: as §2
[20] = system: Enterococcus faecalis; assay: Antibacterial activity against VanB-resistant Enterococcus faecalis; type: functional; method in brief: as §5
[21] = system: Salmonella typhimurium; assay: Antibacterial activity against Salmonella enterica serovar Typhimurium; type: functional, Salmonella enterica subsp. enterica serovar Typhimurium; method in brief: as §4
[22] = system: Prevotella corporis; assay: Antibacterial activity against Prevotella corporis; type: functional; method in brief: as §2
[23] = system: Finegoldia magna; assay: Antibacterial activity against Peptostreptococcus magnus; type: functional; method in brief: as §2
[24] = system: Cutibacterium acnes; assay: Antibacterial activity against Propionibacterium acnes; type: functional
[25] = system: Legionella pneumophila; assay: Antibacterial activity against Legionella pneumophila; type: functional
Method in brief: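 Broth microdilution MIC per CLSI guidelines, run in buffered yeast extract α-ketoglutarate broth at 35°C and read after 48 h.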

[26] = system: Moraxella catarrhalis; assay: Antibacterial activity against beta-lactamase negative Moraxella catarrhalis; type: functional
[27] = system: Fusobacterium necrophorum; assay: Antibacterial activity against Fusobacterium necrophorum; type: functional; method in brief: as §2
[28] = system: Klebsiella pneumoniae; assay: Antibacterial activity against beta-lactamase positive Klebsiella pneumoniae; type: functional; method in brief: as §6
[29] = system: Haemophilus influenzae; assay: Antibacterial activity against beta-lactamase positive Haemophilus influenzae; type: functional
Method in brief: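 Broth microdilution MIC following CLSI guidelines, in Haemophilus test medium at 35°C.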

[30] = system: Staphylococcus aureus; assay: Antibacterial activity against oxacillin-susceptible Staphylococcus aureus; type: functional; method in brief: as §6
[31] = system: Hoylesella oralis; assay: Antibacterial activity against Prevotella oralis; type: functional; method in brief: as §2
[32] = system: Shigella sonnei; assay: Antibacterial activity against Shigella sonnei; type: functional; method in brief: as §4
[33] = system: Staphylococcus epidermidis; assay: Antibacterial activity against oxacillin-resistant Staphylococcus epidermidis; type: functional; method in brief: as §5

With `Cc1c(N2CC[C@@H]([C@H](C)N)C2)c(F)cc2c(=O)[nH]c(=O)n(C3CC3)c12` the MIC50 [1] was 0.06 µg/mL (≈ 0.173 µM), the MIC90 [1] was 0.06 µg/mL (≈ 0.173 µM) and the MIC50 [2] was 16 µg/mL (≈ 46.2 µM). It also gave an MIC90 [2] of 32 µg/mL (≈ 92.4 µM), an MIC [3] of 0.06 µg/mL (≈ 0.173 µM) and an MIC50 [4] of 0.5 µg/mL (≈ 1.44 µM). The MIC90 [4] was 1 µg/mL (≈ 2.89 µM), the MIC50 [5] was 8 µg/mL (≈ 23.1 µM) and the MIC90 [5] was > 64 µg/mL. For the same compound, the MIC50 [6] was 0.03 µg/mL (≈ 0.0866 µM), the MIC90 [6] was 0.06 µg/mL (≈ 0.173 µM) and the MIC50 [7] was 2 µg/mL (≈ 5.77 µM). The MIC90 [7] was 8 µg/mL (≈ 23.1 µM), the MIC50 [8] was 16 µg/mL (≈ 46.2 µM) and the MIC90 [8] was 32 µg/mL (≈ 92.4 µM). The MIC50 [9] was 16 µg/mL (≈ 46.2 µM), the MIC90 [9] was 32 µg/mL (≈ 92.4 µM) and the MIC50 [10] was 0.5 µg/mL (≈ 1.44 µM). It also gave an MIC90 [10] of 2 µg/mL (≈ 5.77 µM), an MIC50 [11] of 0.5 µg/mL (≈ 1.44 µM) and an MIC90 [11] of 1 µg/mL (≈ 2.89 µM). For the same compound, the MIC50 [12] was 1 µg/mL (≈ 2.89 µM), the MIC90 [12] was 4 µg/mL (≈ 11.5 µM) and the MIC50 [13] was 0.5 µg/mL (≈ 1.44 µM). It also gave an MIC90 [13] of 1 µg/mL (≈ 2.89 µM), an MIC [14] of 0.06 µg/mL (≈ 0.173 µM) and an MIC50 [15] of 4 µg/mL (≈ 11.5 µM). For the same compound, the MIC90 [15] was 32 µg/mL (≈ 92.4 µM), the MIC50 [16] was 2 µg/mL (≈ 5.77 µM) and the MIC90 [16] was 16 µg/mL (≈ 46.2 µM). For the same compound, the MIC50 [17] was 0.03 µg/mL (≈ 0.0866 µM), the MIC90 [17] was 0.06 µg/mL (≈ 0.173 µM) and the MIC50 [18] was 2 µg/mL (≈ 5.77 µM). It also gave an MIC90 [18] of 32 µg/mL (≈ 92.4 µM), an MIC50 [19] of 0.5 µg/mL (≈ 1.44 µM) and an MIC90 [19] of 2 µg/mL (≈ 5.77 µM). For the same compound, the MIC50 [20] was 0.25 µg/mL (≈ 0.722 µM), the MIC90 [20] was 0.5 µg/mL (≈ 1.44 µM) and the MIC50 [21] was 2 µg/mL (≈ 5.77 µM). The MIC90 [21] was 4 µg/mL (≈ 11.5 µM), the MIC50 [22] was 0.5 µg/mL (≈ 1.44 µM) and the MIC90 [22] was 2 µg/mL (≈ 5.77 µM). The MIC [23] was 0.06 µg/mL (≈ 0.173 µM), the MIC50 [24] was 4 µg/mL (≈ 11.5 µM) and the MIC90 [24] was 8 µg/mL (≈ 23.1 µM). It also gave an MIC50 [25] of 0.5 µg/mL (≈ 1.44 µM), an MIC90 [25] of 0.5 µg/mL (≈ 1.44 µM) and an MIC50 [26] of 0.5 µg/mL (≈ 1.44 µM). The MIC90 [26] was 1 µg/mL (≈ 2.89 µM), the MIC [27] was 0.125 µg/mL (≈ 0.361 µM) and the MIC50 [28] was 8 µg/mL (≈ 23.1 µM). For the same compound, the MIC90 [28] was 64 µg/mL (≈ 185 µM), the MIC50 [29] was 0.5 µg/mL (≈ 1.44 µM) and the MIC90 [29] was 1 µg/mL (≈ 2.89 µM). It also gave an MIC50 [30] of 0.25 µg/mL (≈ 0.722 µM), an MIC90 [30] of 0.25 µg/mL (≈ 0.722 µM) and an MIC50 [31] of 0.5 µg/mL (≈ 1.44 µM). The MIC90 [31] was 2 µg/mL (≈ 5.77 µM), the MIC50 [32] was 2 µg/mL (≈ 5.77 µM) and the MIC90 [32] was 4 µg/mL (≈ 11.5 µM). For the same compound, the MIC50 [33] was 0.25 µg/mL (≈ 0.722 µM) and the MIC90 [33] was 0.25 µg/mL (≈ 0.722 µM).
